ChEMBL document CHEMBL4043093, “2-Oxo-3, 4-dihydropyrimido[4, 5-d]pyrimidinyl derivatives as new irreversible pan fibroblast growth factor receptor (FGFR) inhibitors” (Eur J Med Chem, 2017)

Columns and labels:
[1] = tested on: Tyrosine-protein kinase ABL1 (Homo sapiens), P00519 [F317L]; assay: Inhibition of human non-phosphorylated ABL1 F317L mutant (S229 to K512 residues) expressed in HEK293 cells assessed as residual activity at 1000 nM after 30 mins by Kinomescan method relative to control; type: cell-based
Chain of Tyrosine-protein kinase ABL1 (Homo sapiens), P00519 [F317L] (P00519 whole entry F317L, the tested form may be a part): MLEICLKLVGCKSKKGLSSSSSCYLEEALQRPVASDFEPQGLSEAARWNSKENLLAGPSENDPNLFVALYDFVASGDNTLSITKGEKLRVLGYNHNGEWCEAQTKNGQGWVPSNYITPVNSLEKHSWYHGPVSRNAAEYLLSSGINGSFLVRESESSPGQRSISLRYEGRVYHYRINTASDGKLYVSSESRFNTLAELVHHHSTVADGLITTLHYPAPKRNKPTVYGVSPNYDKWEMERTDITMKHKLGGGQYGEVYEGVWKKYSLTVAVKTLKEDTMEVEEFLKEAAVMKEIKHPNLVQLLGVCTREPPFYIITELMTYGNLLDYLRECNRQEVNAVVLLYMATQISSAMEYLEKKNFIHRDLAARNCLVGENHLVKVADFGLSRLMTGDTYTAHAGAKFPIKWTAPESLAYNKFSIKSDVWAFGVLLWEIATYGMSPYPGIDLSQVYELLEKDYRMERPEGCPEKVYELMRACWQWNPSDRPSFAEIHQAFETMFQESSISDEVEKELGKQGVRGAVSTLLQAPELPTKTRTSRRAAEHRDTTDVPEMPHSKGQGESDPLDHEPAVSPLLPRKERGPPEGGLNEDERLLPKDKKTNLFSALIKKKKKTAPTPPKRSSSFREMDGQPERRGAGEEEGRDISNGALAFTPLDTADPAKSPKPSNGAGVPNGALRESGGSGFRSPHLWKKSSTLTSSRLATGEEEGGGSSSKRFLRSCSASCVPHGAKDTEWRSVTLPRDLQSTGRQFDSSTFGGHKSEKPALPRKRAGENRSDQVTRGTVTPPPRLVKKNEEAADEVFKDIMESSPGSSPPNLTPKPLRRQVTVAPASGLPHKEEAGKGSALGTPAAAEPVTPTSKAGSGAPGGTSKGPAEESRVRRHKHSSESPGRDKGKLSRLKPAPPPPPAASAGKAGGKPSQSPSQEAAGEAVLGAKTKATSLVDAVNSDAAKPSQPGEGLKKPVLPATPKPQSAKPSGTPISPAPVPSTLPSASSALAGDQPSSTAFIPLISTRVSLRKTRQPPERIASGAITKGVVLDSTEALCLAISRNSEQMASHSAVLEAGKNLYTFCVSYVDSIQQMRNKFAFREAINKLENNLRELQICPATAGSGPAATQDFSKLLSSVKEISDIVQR
How it was run: (§1)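 KINOMEscan binding panel of 456 kinases, with the test compound at a single concentration of 1 µM. Read-out is Percent Control.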

[2] = target: Tyrosine-protein kinase ABL2 (Homo sapiens) (UniProt P42684); assay: Inhibition of wild-type human ABL2 (A248 to G542 residues) expressed in Escherichia coli BL21 assessed as residual activity at 1000 nM after 30 mins by Kinomescan method relative to control
Chain of Tyrosine-protein kinase ABL2 (Homo sapiens) (P42684 whole entry, the tested form may be a part): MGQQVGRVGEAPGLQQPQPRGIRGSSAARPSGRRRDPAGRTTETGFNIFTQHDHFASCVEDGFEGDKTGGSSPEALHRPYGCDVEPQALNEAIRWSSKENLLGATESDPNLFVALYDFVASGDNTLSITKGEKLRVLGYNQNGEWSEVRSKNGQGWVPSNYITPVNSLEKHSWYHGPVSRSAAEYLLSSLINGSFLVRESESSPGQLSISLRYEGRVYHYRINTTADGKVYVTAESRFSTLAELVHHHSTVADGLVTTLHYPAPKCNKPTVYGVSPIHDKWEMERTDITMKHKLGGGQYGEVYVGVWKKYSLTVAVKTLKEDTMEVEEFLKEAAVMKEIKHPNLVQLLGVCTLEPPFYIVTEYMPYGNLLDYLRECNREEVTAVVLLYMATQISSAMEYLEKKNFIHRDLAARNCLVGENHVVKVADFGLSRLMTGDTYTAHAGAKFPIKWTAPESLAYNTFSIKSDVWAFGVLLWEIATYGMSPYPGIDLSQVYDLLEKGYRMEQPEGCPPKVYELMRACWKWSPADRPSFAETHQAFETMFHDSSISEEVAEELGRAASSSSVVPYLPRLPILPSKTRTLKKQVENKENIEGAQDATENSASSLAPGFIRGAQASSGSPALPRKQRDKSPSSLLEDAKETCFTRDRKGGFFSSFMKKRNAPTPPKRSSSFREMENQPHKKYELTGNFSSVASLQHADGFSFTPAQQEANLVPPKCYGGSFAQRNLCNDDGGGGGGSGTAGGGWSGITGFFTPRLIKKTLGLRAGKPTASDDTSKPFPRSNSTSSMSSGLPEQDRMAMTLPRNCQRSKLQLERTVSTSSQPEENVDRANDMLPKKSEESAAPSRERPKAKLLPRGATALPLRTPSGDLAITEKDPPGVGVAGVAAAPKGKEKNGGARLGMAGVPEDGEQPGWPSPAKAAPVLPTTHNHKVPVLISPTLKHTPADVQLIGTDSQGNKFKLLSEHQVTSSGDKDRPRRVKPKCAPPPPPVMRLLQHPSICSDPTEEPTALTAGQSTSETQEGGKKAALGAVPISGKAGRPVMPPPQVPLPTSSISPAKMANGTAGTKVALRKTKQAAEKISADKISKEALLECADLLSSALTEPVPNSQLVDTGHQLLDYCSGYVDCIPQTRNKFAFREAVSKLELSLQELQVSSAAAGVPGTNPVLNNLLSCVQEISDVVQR
How it was run: (§2)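 Single-point screen at a fixed 1 µM, run within a 456-kinase DiscoveRx KINOMEscan panel. Each kinase's read-out is Percent Control, i.e. signal relative to a control without compound. Hits were scored by a Percent Control < 35 cut-off, and an S(35) selectivity score was calculated across the non-mutant kinases.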

[3] = target: Tyrosine-protein kinase receptor UFO (Homo sapiens) (UniProt P30530); assay: Inhibition of wild-type human partial length AXL (R497 to Y821 residues) expressed in Escherichia coli BL21 assessed as residual activity at 1000 nM after 30 mins by Kinomescan method relative to control
[4] = target: Calcium/calmodulin-dependent protein kinase type 1 (Homo sapiens) (UniProt Q14012); assay: Inhibition of wild-type human full length CAMK1 (M1 to L370 residues) expressed in Escherichia coli BL21 assessed as residual activity at 1000 nM after 30 mins by Kinomescan method relative to control; how it was run: as §2
Chain of Calcium/calmodulin-dependent protein kinase type 1 (Homo sapiens) (Q14012 whole entry, looked up, the tested form may be a part): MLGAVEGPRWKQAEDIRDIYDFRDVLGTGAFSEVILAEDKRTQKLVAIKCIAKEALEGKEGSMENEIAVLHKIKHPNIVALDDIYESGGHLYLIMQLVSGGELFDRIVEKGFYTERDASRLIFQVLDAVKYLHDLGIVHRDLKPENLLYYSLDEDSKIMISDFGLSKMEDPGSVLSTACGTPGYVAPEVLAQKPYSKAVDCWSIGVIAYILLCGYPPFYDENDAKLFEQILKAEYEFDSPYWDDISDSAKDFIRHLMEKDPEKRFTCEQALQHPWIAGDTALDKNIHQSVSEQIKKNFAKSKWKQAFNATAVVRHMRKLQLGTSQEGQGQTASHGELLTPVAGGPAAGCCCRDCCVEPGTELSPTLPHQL

[5] = target: Calcium/calmodulin-dependent protein kinase type II subunit alpha (Homo sapiens) (UniProt Q9UQM7); assay: Inhibition of wild-type human partial length CAMK2A (M1 to K328 residues) expressed in Escherichia coli BL21 assessed as residual activity at 1000 nM after 30 mins by Kinomescan method relative to control
Chain of Calcium/calmodulin-dependent protein kinase type II subunit alpha (Homo sapiens) (Q9UQM7 whole entry, the tested form may be a part): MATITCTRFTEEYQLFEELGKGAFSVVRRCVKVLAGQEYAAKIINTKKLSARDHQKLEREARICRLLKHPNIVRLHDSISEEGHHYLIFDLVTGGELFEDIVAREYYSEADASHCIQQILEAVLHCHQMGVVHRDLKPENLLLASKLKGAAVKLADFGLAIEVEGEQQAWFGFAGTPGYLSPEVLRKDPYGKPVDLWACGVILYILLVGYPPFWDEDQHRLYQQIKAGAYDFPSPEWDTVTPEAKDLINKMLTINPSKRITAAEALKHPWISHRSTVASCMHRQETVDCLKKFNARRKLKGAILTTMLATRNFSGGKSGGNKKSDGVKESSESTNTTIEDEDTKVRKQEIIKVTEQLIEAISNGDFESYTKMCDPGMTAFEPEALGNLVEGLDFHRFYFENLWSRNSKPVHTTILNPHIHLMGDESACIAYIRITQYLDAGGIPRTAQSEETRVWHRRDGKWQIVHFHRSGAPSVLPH

[6] = target: Dual specificity protein kinase CLK1 (Homo sapiens) (UniProt P49759); assay: Inhibition of wild-type human full length CLK1 (M1 to I484 residues) expressed in Escherichia coli BL21 assessed as residual activity at 1000 nM after 30 mins by Kinomescan method relative to control; how it was run: as §2
Chain of Dual specificity protein kinase CLK1 (Homo sapiens) (P49759 whole entry, looked up, the tested form may be a part): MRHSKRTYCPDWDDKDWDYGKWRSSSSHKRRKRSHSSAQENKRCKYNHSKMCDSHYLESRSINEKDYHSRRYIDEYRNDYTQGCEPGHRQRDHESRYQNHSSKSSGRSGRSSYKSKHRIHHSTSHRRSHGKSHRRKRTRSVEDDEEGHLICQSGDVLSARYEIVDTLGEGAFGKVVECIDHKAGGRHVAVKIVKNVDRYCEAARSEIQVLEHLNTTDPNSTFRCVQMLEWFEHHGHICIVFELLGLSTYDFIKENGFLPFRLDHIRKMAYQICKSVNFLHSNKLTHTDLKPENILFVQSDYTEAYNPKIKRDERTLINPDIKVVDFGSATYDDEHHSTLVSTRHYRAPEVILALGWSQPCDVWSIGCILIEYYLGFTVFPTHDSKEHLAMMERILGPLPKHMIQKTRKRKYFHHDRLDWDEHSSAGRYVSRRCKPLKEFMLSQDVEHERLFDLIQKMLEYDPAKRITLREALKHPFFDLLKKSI

[7] = target: Casein kinase II subunit alpha (Homo sapiens) (UniProt P68400); assay: Inhibition of wild-type human full length CSNK2A1 (M1 to Q391 residues) expressed in HEK293 cells assessed as residual activity at 1000 nM after 30 mins by Kinomescan method relative to control; type: cell-based; how it was run: as §2
[8] = tested on: Epidermal growth factor receptor (Homo sapiens), P00533 [L861Q]; assay: Inhibition of human partial length EGFR L861Q mutant (R669 to V1011 residues) expressed in Escherichia coli BL21 assessed as residual activity at 1000 nM after 30 mins by Kinomescan method relative to control; how it was run: as §1
[9] = target: Ephrin type-A receptor 6 (Homo sapiens) (UniProt Q9UF33); assay: Inhibition of wild-type human partial length EPHA6 (Y700 to E1046 residues) expressed in Escherichia coli BL21 assessed as residual activity at 1000 nM after 30 mins by Kinomescan method relative to control
[10] = target: Rhodopsin kinase GRK1 (Homo sapiens) (UniProt Q15835); assay: Inhibition of wild-type human full length GRK1 (M1 to S563 residues) expressed in HEK293 cells assessed as residual activity at 1000 nM after 30 mins by Kinomescan method relative to control; type: cell-based
How it was run: (§3)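 Single-concentration screen at 1 µM across a 456-kinase KINOMEscan panel. The read-out is Percent Control for each kinase.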

[11] = target: Interleukin-1 receptor-associated kinase 1 (Homo sapiens) (UniProt P51617); assay: Inhibition of wild-type human partial length IRAK1 (R194 to S712 residues) expressed in HEK293 cells assessed as residual activity at 1000 nM after 30 mins by Kinomescan method relative to control; type: cell-based
[12] = target: Mast/stem cell growth factor receptor Kit (Homo sapiens) (UniProt P10721); assay: Inhibition of wild-type human partial length autoinhibited KIT (Y545 to D952 residues) expressed in HEK293 cells assessed as residual activity at 1000 nM after 30 mins by Kinomescan method relative to control; type: cell-based
[13] = target: Mitogen-activated protein kinase kinase kinase 4 (Homo sapiens) (UniProt Q9Y6R4); assay: Inhibition of wild-type human partial length MAP3K4 (G1319 to E1608 residues) expressed in Escherichia coli BL21 assessed as residual activity at 1000 nM after 30 mins by Kinomescan method relative to control
[14] = target: Dual specificity mitogen-activated protein kinase kinase 6 (Homo sapiens) (UniProt P52564); assay: Inhibition of wild-type human partial length MEK6 (K36 to D334 residues) expressed in Escherichia coli BL21 assessed as residual activity at 1000 nM after 30 mins by Kinomescan method relative to control
[15] = target: Serine/threonine-protein kinase NIM1 (Homo sapiens) (UniProt Q8IY84); assay: Inhibition of wild-type human partial length NIM1 (Q44 to N355 residues) expressed in HEK293 cells assessed as residual activity at 1000 nM after 30 mins by Kinomescan method relative to control; type: cell-based
[16] = target: Phosphatidylinositol 4-kinase beta (Homo sapiens) (UniProt Q9UBF8); assay: Inhibition of wild-type human full length PIK4CB (M1 to M828 residues) expressed in HEK293 cells assessed as residual activity at 1000 nM after 30 mins by Kinomescan method relative to control; type: cell-based; how it was run: as §3
[17] = target: Ribosomal protein S6 kinase alpha-4 (Homo sapiens) (UniProt O75676); assay: Inhibition of wild-type human partial length C-terminal RPS6KA4 kinase domain 2 (M375 to T705 residues) expressed in HEK293 cells assessed as residual activity at 1000 nM after 30 mins by Kinomescan method relative to control; type: cell-based
[18] = target: Ribosomal protein S6 kinase alpha-3 (Homo sapiens) (UniProt P51812); assay: Inhibition of wild-type human partial length N-terminal RSK3 kinase domain 1 (M1 to Q385 residues) expressed in Escherichia coli BL21 assessed as residual activity at 1000 nM after 30 mins by Kinomescan method relative to control
[19] = target: Proto-oncogene tyrosine-protein kinase Src (Homo sapiens) (UniProt P12931); assay: Inhibition of wild-type human partial length SRC (L240 to L536 residues) expressed in Escherichia coli BL21 assessed as residual activity at 1000 nM after 30 mins by Kinomescan method relative to control
Chain of Proto-oncogene tyrosine-protein kinase Src (Homo sapiens) (P12931 2-536 limits assumed): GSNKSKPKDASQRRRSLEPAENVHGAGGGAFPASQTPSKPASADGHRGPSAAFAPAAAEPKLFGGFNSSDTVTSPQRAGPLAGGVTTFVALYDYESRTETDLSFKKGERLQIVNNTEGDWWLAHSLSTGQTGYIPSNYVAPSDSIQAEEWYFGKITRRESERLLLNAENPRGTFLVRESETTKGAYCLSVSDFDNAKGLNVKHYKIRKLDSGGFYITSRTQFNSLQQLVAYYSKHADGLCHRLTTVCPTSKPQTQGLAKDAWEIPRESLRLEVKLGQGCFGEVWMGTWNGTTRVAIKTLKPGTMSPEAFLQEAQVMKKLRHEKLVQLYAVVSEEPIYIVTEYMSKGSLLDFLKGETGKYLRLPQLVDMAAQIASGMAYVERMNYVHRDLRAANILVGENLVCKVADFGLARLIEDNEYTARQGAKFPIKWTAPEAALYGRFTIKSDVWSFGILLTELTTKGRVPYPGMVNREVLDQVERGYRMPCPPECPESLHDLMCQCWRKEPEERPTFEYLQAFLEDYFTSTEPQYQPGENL

[20] = target: SRSF protein kinase 3 (Homo sapiens) (UniProt Q9UPE1); assay: Inhibition of wild-type human partial length SRPK3 (P41 to P567 residues) expressed in Escherichia coli BL21 assessed as residual activity at 1000 nM after 30 mins by Kinomescan method relative to control
[21] = target: High affinity nerve growth factor receptor (Homo sapiens) (UniProt P04629); assay: Inhibition of wild-type human partial length TRKA (G475 to G790 residues) expressed in HEK293 cells assessed as residual activity at 1000 nM after 30 mins by Kinomescan method relative to control; type: cell-based
Chain of High affinity nerve growth factor receptor (Homo sapiens) (P04629 33-796 limits assumed): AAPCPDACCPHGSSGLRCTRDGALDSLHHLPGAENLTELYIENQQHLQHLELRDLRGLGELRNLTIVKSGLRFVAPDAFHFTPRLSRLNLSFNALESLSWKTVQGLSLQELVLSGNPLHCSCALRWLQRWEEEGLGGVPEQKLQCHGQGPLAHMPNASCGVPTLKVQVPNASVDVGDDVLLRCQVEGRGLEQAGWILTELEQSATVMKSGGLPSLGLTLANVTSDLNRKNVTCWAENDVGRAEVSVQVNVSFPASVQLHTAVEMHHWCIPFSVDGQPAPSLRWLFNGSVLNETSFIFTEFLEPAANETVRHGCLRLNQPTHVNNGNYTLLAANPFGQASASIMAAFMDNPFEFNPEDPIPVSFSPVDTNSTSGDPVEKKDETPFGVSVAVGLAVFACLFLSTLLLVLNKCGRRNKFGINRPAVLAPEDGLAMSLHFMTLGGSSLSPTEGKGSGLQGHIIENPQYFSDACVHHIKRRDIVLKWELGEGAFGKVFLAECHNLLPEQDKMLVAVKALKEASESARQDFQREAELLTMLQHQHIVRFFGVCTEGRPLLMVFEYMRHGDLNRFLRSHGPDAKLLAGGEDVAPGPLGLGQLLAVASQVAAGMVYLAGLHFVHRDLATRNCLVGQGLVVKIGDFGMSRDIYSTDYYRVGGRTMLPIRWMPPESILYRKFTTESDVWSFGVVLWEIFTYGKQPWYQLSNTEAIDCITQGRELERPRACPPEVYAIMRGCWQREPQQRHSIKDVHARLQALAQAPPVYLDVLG

## COc1cc(OC)c(Cl)c(N2Cc3cnc(Nc4ccc(F)cc4)nc3N(C3CCN(C(=O)/C=C/CN(C)C)CC3)C2=O)c1Cl
[1]
  Activity: 96%
[2]
  Activity: 26%
[3]
  Activity: 92%
[4]
  Activity: 100%
[5]
  Activity: 100%
[6]
  Activity: 100%
[7]
  Activity: 100%
[8]
  Activity: 87%
[9]
  Activity: 100%
[10]
  Activity: 79%
[11]
  Activity: 98%
[12]
  Activity: 90%
[13]
  Activity: 46%
[14]
  Activity: 92%
[15]
  Activity: 100%
[16]
  Activity: 96%
[17]
  Activity: 93%
[18]
  Activity: 97%
[19]
  Activity: 11%
[20]
  Activity: 86%
[21]
  Activity: 38%
